Compound activity: PubChem, Broad Institute
SR-BI DiI-HDL act: enhances SR-BI lipid uptake from DiI-HDL; 320,000 tested, 0.096% active; CHO ldlA[mSR-BI] cells, DiI-HDL uptake fluorescence, 3 h; 100 = double the neutral-control signal; activation, % at 12.5 µM;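 active means mean replicate activation of at least 60% and every replicate at or above 60%; inconclusive means mean or all-replicate condition met, but not both; inactive means mean below 60% and not all replicates reaching 60%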;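 further: 0% = median plate neutral-control signal and 100% = twice that signal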
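material = CHO ldlA[mSR-BI] cells | medium = Ham's F12 with 0.5% BSA, HEPES 25 mM, pH 7.4 | reagent = fluorescent DiI-HDL, 10 µg/mL final | compound dosing = single-point compound dose | incubation = 3 h, 37 °C | measured by = bottom-read fluorescence, 550/595 nm | measure = HDL uptake via cellular fluorescence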
SR-BI HDL uptake: inhibitors of mouse SR-BI mediated HDL lipid uptake; Q61009; ldlA[mSR-BI] CHO cells, DiI-HDL uptake fluorescence, 3 h; inhibition, % at 12.5 µM; 320,000 tested, 0.96% active; AID 488896;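 active means mean replicate inhibition of at least 70% and a set share of replicates each scoring 70 or more; inconclusive means meets just one of the two criteria; inactive means fails both criteria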;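 further: 0% = median of neutral control wells and 100% = median of positive control wells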
Target sequence (Q61009 whole entry, looked up): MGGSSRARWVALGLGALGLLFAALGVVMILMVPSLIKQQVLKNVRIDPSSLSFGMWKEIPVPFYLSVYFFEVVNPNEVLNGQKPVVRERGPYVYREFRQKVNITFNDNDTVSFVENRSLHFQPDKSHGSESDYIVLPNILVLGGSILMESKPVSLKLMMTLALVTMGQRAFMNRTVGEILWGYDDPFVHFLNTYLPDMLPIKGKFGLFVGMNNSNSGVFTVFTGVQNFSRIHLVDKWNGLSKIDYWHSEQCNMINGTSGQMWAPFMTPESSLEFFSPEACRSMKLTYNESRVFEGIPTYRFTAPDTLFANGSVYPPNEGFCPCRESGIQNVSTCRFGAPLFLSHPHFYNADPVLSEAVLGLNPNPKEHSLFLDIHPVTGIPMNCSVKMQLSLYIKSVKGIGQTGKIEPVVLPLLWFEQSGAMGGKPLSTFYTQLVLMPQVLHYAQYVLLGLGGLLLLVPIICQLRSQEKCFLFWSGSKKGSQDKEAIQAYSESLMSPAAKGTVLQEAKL
HIV Env fusion: blocks HIV Env-driven cell-cell fusion; HeLa-JRFL Env/CEM21 cell fusion, luciferase; 360,000 tested, 1.1% active; AID 651610; inhibition, % at 12.3 µM;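 active means mean replicate inhibition score of at least 50 and every replicate individually at or above 50; inconclusive means only one of the two criteria met; inactive means mean below 50 and not all replicates reaching 50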;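 further: 0% = plate neutral controls and 100% = maraviroc near 300 nM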
PglD inh: blocks C. jejuni PglD acetyltransferase activity; inhibition, % at 12.5 µM; 360,000 tested, 0.098% active; purified PglD enzyme, DTNB colorimetric CoA detection; in the data active means inhibition above about 16%, passing the limit was not always enough; inconclusive means no clear call, values can overlap the other calls
Rtt109 HAT inh: blocks Candida albicans Rtt109/Vps75 acetyltransferase activity. 330,000 tested, 0.16% active. inhibition, % at 34.9 µM. Q5AAJ8. purified Rtt109/Vps75, ThioGlo CoA-SH fluorescence, 4 h;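 active means inhibition of at least 50% in every replicate; inconclusive means best replicate reaches 50% inhibition but some replicates fall short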
N-glyco inh: blocks N-linked glycosylation in D54 reporter cells. D54 ERlucT glycosylation luciferase reporter, 24 h; percent of 100 nM tunicamycin response. reporter increase, % at 12.5 µM. 360,000 tested, 0.23% active;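 active means mean luciferase reporter signal, scaled so untreated is 0 and the glycosylation-blocking control 100, at or above a set limit in every replicate; inconclusive means mean reaches the limit but not every replicate does; inactive means mean below the limit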;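 further: luciferase carries N-glycosylation sites so blocking glycosylation raises the light; 0% = median of neutral control wells and 100% = median of 100 nM tunicamycin wells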
Numbers without * were called inactive; ? = inconclusive; . = no result given; [ ] = remark or other dose. Rows were chosen to be rich in hits. Some 1.9% of all compounds tested hit in one or more screens of this group.

SMILES | SR-BI DiI-HDL act | SR-BI HDL uptake | HIV Env fusion | PglD inh | Rtt109 HAT inh | N-glyco inh
C[C@H]1CN([C@@H](C)CO)C(=O)Cc2cc(NC(=O)Cc3ccccc3)ccc2O[C@@H]1CN(C)C(=O)Nc1ccc(F)cc1 | . | . | . | 10.8 | . | .
O=C(NC1CC1)c1cccc(NC(=O)C2CCCCC2)c1 | 1.1 | -1.1 | ? | -1.0 | -7.1 | 1.0
CCOC(=O)C1=C(C)NC(C)=C(C(=O)OCC)C1C(=O)OCC(=O)NCCc1ccc(S(N)(=O)=O)cc1 | 0.9 | -0.9 | 7.7 | 0.6 | 53.4* | 3.4
Cc1cc(NC(=O)C(C)SCC(=O)Nc2cc(C(F)(F)F)ccc2N2CCCCC2)no1 (centres undefined) | -24.8 | 24.8 | 74.5* | 0.5 | 1.3 | -2.0
Cc1noc(C)c1NC(=O)Nc1ccc2c(c1)CC(=O)N([C@@H](C)CO)C[C@H](C)[C@@H](CN(C)S(C)(=O)=O)O2 | . | . | 9.1[16.7 µM] | 3.8 | . | .
Cc1ccnc(NC(=O)c2cccc(S(=O)(=O)N3CCN(c4ccccc4)CC3)c2)c1 | 6.4 | -6.4 | -35.3 | -5.9 | 1.4 | -15.9
C[C@@H]1CCCCO[C@H](CN(C)S(=O)(=O)c2ccc(Cl)cc2)[C@@H](C)CN([C@@H](C)CO)C(=O)c2cc(N(C)C)ccc2O1 | . | . | -15.1[16.7 µM] | . | . | .
Cc1cccc(-c2cc(C(=O)Nc3sc(C)c(C)c3C(N)=O)c3ccccc3n2)c1 | -26.9 | 26.9 | . | 1.6 | -2.8 | -6.0
O=C(COC(=O)/C=C/c1ccccc1Cl)NC1CCCCCC1 | 64.6* | -64.6 | -24.1 | -12.2 | 12.9 | 0.0
C[C@H](CO)N1C[C@H](C)[C@H](CN(C)S(=O)(=O)c2ccc(Cl)cc2)Oc2ccc(NS(=O)(=O)c3ccccc3)cc2CC1=O | . | . | 55.3*[16.7 µM] | 1.9 | . | .
O=C(NCCc1ccccc1F)c1ccc2c(c1)OCCO2 | -6.0 | 6.0 | 75.6* | -1.7 | -5.7 | -19.6
CCCCCC(=O)Nc1nc(C)c(-c2csc(Nc3cc(Cl)ccc3OC)n2)s1 | -79.1 | 79.1* | -3.0 | -6.6 | 7.7 | 4.0
Cc1nc2c(-c3ccccc3)c(C)[nH]n2c(=O)c1Cc1ccccc1 | 11.7 | -11.7 | 15.0 | . | -0.3 | 0.3
COc1ccc(-n2c(SCC(=O)N3CCCCC3C)nnc2-c2cccnc2)cc1 (centres undefined) | 116.7* | -116.7 | -92.1 | 2.0 | -9.9 | -2.1
C[C@@H]1CCCCO[C@@H](CN(C)C(=O)Nc2ccc(C(F)(F)F)cc2)[C@H](C)CN([C@H](C)CO)C(=O)c2cc(NS(=O)(=O)c3ccccc3)ccc2O1 | . | . | 14.2[16.7 µM] | 1.0 | . | .
COc1cccc(-c2cn(CC[C@H]3CC[C@@H](NC(C)=O)[C@@H](CO)O3)nn2)c1 | . | . | 19.1[16.7 µM] | 0.3 | . | .
COc1cccc(/C=C2/Sc3ccc(C(=O)NCCCN4CCCC4)cc3NC2=O)c1 | 2.9 | -2.9 | 4.5 | 2.4 | 60.3* | -7.4
COc1cccc2c1C(=O)c1c(O)c3c(c(O)c1C2=O)CC(O)(C(=O)CO)CC3OC1CC(N(C)C)C(O)C(C)O1 (centres undefined) | 10.5 | -10.5 | 58.6* | . | -6.6 | -13.4
CCc1cccc2c(C(=O)COC(=O)/C=C/c3ccc(O)c(OC)c3)c[nH]c12 | -75.5 | 75.5* | -27.3 | 0.4 | -3.7 | -4.2
CCc1cnc(N2[C@@H](C#N)[C@H](c3ccc(C#Cc4ccccc4F)cc3)[C@@H]2CO)s1 | . | . | 59.1*[16.7 µM] | 4.6 | . | .
CN(C)CC(=O)Nc1ccc2c(c1)[C@H]1C[C@H](CC(=O)NCCN3CCCCC3)O[C@H](CO)[C@H]1O2 | . | . | -8.3[16.7 µM] | -1.9 | . | .
COc1cccc(NC(=O)c2cc(C(=O)Nc3cccc(OC)c3)n(C)n2)c1 | -78.1 | 78.1* | . | 1.0 | 8.9 | -7.6
CC(C)CC#Cc1ccc2c(c1)O[C@@H](CN(C)S(=O)(=O)c1ccc(F)cc1)[C@@H](C)CN([C@H](C)CO)S2(=O)=O | . | . | 61.7*[16.7 µM] | 0.6 | . | .
COc1ccc(-c2cc(=Nc3c(C)n(C)n(-c4ccccc4)c3=O)c3ccccc3o2)cc1 | -41.6 | 41.6 | -78.0 | 0.9 | 9.7 | -2.5
CC1=CC(=O)C2=C(C)CC[C@@H]3[C@H](OC(=O)[C@H]3C)[C@@H]12 | -6.2 | 6.2 | 67.6* | 1.4 | -5.9 | 4.3
CC1(Cc2ccccc2Cl)C(=O)Nc2cc(-c3ccccc3Cl)ccc21 (centres undefined) | . | . | -2.7 | -3.4 | . | -3.9
COc1cc(OC)c(-c2nc3ccccc3s2)cc1OC | -70.9 | 70.9* | -5.2 | . | -6.7 | -3.3
CN1C(=O)c2cc(NS(=O)(=O)c3ccc(Cl)cc3)ccc2OC[C@@H]2O[C@H](CC(=O)N3CCc4ccccc4C3)CC[C@H]21 | . | . | 26.6[16.7 µM] | 0.4 | . | .
Cc1ccc(S(=O)(=O)N2CCN(C(=O)COC(=O)/C=C/c3ccc(F)cc3)CC2)c(C)c1 | -20.9 | 20.9 | -14.2 | -0.5 | -6.5 | 0.6
COc1ccc(NC(=O)N(C)C[C@@H]2Oc3ccc(NC(=O)CCCCCC(=O)Nc4ccccc4N)cc3CC(=O)N([C@@H](C)CO)C[C@@H]2C)cc1 | . | . | -5.8[16.7 µM] | -2.8 | . | .
